Measured values published in ChEMBL document CHEMBL2380298, “Synthesis and antimicrobial activity of novel amphiphilic aromatic amino alcohols” (2013).
Converted amounts (≈) assume the structure as drawn.

What was measured:
Assay type in all cases: functional
[1] = system: Staphylococcus aureus; assay: Bactericidal activity against methicillin-resistant Staphylococcus aureus clinical isolate 236 after 24 hrs; details: isolate 236, 24 h
How it was run: (§1)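 Bactericidal concentration: 0.1 ml from wells at the MIC dilution and the dilutions on either side was streaked onto tryptic soy agar and incubated 24 h. It was taken as the lowest drug concentration giving no growth (100% killing).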

[2] = system: Staphylococcus aureus; assay: Bactericidal activity against methicillin-resistant Staphylococcus aureus clinical isolate 235 after 24 hrs; details: isolate 235, 24 h; how it was run: as §1
[3] = system: Staphylococcus aureus; assay: Antimicrobial activity against methicillin-resistant Staphylococcus aureus clinical isolate 215 by broth dilution method
[4] = system: Pseudomonas aeruginosa; assay: Antimicrobial activity against Pseudomonas aeruginosa ATCC 27853 by broth dilution method
[5] = system: Staphylococcus aureus; assay: Antimicrobial activity against methicillin-resistant Staphylococcus aureus clinical isolate 255 by broth dilution method
[6] = system: Staphylococcus aureus; assay: Antimicrobial activity against methicillin-resistant Staphylococcus aureus clinical isolate 264 by broth dilution method
[7] = system: Staphylococcus aureus; assay: Antimicrobial activity against methicillin-resistant Staphylococcus aureus clinical isolate 257 by broth dilution method
[8] = system: Staphylococcus aureus; assay: Antimicrobial activity against methicillin-resistant Staphylococcus aureus clinical isolate 232 by broth dilution method
[9] = system: Candida parapsilosis; assay: Antimicrobial activity against Candida parapsilosis ATCC 90030 by broth dilution method; details: Lodderomyces parapsilosis
[10] = system: Staphylococcus aureus; assay: Antimicrobial activity against methicillin-resistant Staphylococcus aureus clinical isolate 225 by broth dilution method
[11] = system: Staphylococcus aureus; assay: Bactericidal activity against methicillin-resistant Staphylococcus aureus clinical isolate 178 after 24 hrs; details: isolate 178, 24 h; how it was run: as §1
[12] = system: Staphylococcus aureus; assay: Antimicrobial activity against methicillin-resistant Staphylococcus aureus clinical isolate 176 by broth dilution method
[13] = system: Staphylococcus aureus; assay: Antimicrobial activity against methicillin-resistant Staphylococcus aureus clinical isolate 205 by broth dilution method
[14] = system: Staphylococcus aureus; assay: Bactericidal activity against methicillin-resistant Staphylococcus aureus clinical isolate 238 after 24 hrs; details: isolate 238, 24 h; how it was run: as §1
[15] = system: Staphylococcus aureus; assay: Antimicrobial activity against Staphylococcus aureus ATCC 29213 by broth dilution method; details: for MIC: Staphylococcus aureus, ATCC 29213
[16] = system: Escherichia coli; assay: Antimicrobial activity against Escherichia coli ATCC 11229 by broth dilution method; details: for MIC: Escherichia coli, ATCC 11229
[17] = system: Staphylococcus aureus; assay: Bactericidal activity against methicillin-resistant Staphylococcus aureus clinical isolate 237 after 24 hrs; details: isolate 237, 24 h; how it was run: as §1
[18] = system: Staphylococcus aureus; assay: Antimicrobial activity against methicillin-resistant Staphylococcus aureus clinical isolate 212 by broth dilution method
[19] = system: Staphylococcus aureus; assay: Antimicrobial activity against methicillin-resistant Staphylococcus aureus clinical isolate 237 by broth dilution method
[20] = system: Candida albicans; assay: Antimicrobial activity against Candida albicans ATCC 22019 by broth dilution method
[21] = system: Staphylococcus aureus; assay: Bactericidal activity against methicillin-resistant Staphylococcus aureus clinical isolate 255 after 24 hrs; details: isolate 255, 24 h; how it was run: as §1
[22] = system: Staphylococcus aureus; assay: Bactericidal activity against methicillin-resistant Staphylococcus aureus clinical isolate 212 after 24 hrs; details: isolate 212, 24 h; how it was run: as §1
[23] = system: Candida tropicalis; assay: Antimicrobial activity against Candida tropicalis ATCC 750 by broth dilution method
[24] = system: Staphylococcus aureus; assay: Antimicrobial activity against methicillin-resistant Staphylococcus aureus clinical isolate 231 by broth dilution method
[25] = system: Staphylococcus aureus; assay: Bactericidal activity against methicillin-resistant Staphylococcus aureus clinical isolate 231 after 24 hrs; details: isolate 231, 24 h; how it was run: as §1
[26] = system: Staphylococcus epidermidis; assay: Bactericidal activity against Staphylococcus epidermidis ATCC 12228 after 24 hrs; details: ATCC 12228, 24 h
How it was run: (§2)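 MBC: after MIC determination, 0.1 ml from the MIC well and from two dilutions either side streaked on tryptic soy agar, incubated 24 h; MBC taken as lowest concentration giving no growth (100% kill).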

[27] = system: Staphylococcus aureus; assay: Bactericidal activity against methicillin-resistant Staphylococcus aureus clinical isolate 232 after 24 hrs; details: isolate 232, 24 h; how it was run: as §1
[28] = system: Staphylococcus aureus; assay: Antimicrobial activity against methicillin-resistant Staphylococcus aureus clinical isolate 207 by broth dilution method
[29] = system: Staphylococcus aureus; assay: Antimicrobial activity against methicillin-resistant Staphylococcus aureus clinical isolate 227 by broth dilution method
[30] = system: Staphylococcus aureus; assay: Antimicrobial activity against methicillin-resistant Staphylococcus aureus clinical isolate 178 by broth dilution method
[31] = system: Staphylococcus aureus; assay: Bactericidal activity against methicillin-resistant Staphylococcus aureus clinical isolate 257 after 24 hrs; details: isolate 257, 24 h; how it was run: as §1
[32] = system: Staphylococcus aureus; assay: Antimicrobial activity against methicillin-resistant Staphylococcus aureus clinical isolate 260 by broth dilution method
[33] = system: Escherichia coli; assay: Bactericidal activity against Escherichia coli ATCC 11229 after 24 hrs; details: ATCC 11229, 24 h; how it was run: as §2
[34] = system: Staphylococcus aureus; assay: Antimicrobial activity against methicillin-resistant Staphylococcus aureus clinical isolate by broth dilution method; details: for MIC50 / MIC90: Staphylococcus aureus
[35] = system: Staphylococcus aureus; assay: Bactericidal activity against methicillin-resistant Staphylococcus aureus clinical isolate 264 after 24 hrs; details: isolate 264, 24 h; how it was run: as §1
[36] = system: Nakaseomyces glabratus; assay: Antimicrobial activity against Candida glabrata ATCC 18804 by broth dilution method
[37] = system: Staphylococcus aureus; assay: Antimicrobial activity against methicillin-resistant Staphylococcus aureus clinical isolate 236 by broth dilution method
[38] = system: Staphylococcus aureus; assay: Antimicrobial activity against methicillin-resistant Staphylococcus aureus clinical isolate 259 by broth dilution method
[39] = system: Staphylococcus epidermidis; assay: Antimicrobial activity against Staphylococcus epidermidis ATCC 12228 by broth dilution method; details: for MIC: Staphylococcus epidermidis, ATCC 12228
[40] = system: Staphylococcus aureus; assay: Antimicrobial activity against methicillin-resistant Staphylococcus aureus clinical isolate 195 by broth dilution method
[41] = system: Staphylococcus aureus; assay: Bactericidal activity against methicillin-resistant Staphylococcus aureus clinical isolate 260 after 24 hrs; details: isolate 260, 24 h; how it was run: as §1
[42] = system: Staphylococcus aureus; assay: Bactericidal activity against methicillin-resistant Staphylococcus aureus clinical isolate 259 after 24 hrs; details: isolate 259, 24 h; how it was run: as §1
[43] = system: Staphylococcus aureus; assay: Bactericidal activity against Staphylococcus aureus ATCC 29213 after 24 hrs; details: ATCC 29213, 24 h; how it was run: as §1
[44] = system: Staphylococcus aureus; assay: Antimicrobial activity against methicillin-resistant Staphylococcus aureus clinical isolate 218 by broth dilution method
[45] = system: Staphylococcus aureus; assay: Antimicrobial activity against methicillin-resistant Staphylococcus aureus clinical isolate 238 by broth dilution method
[46] = system: Staphylococcus aureus; assay: Antimicrobial activity against methicillin-resistant Staphylococcus aureus clinical isolate 235 by broth dilution method
[47] = system: Staphylococcus aureus; assay: Bactericidal activity against methicillin-resistant Staphylococcus aureus clinical isolate 176 after 24 hrs; details: isolate 176, 24 h; how it was run: as §1

Compound: CCCCCCCCCCOc1ccc(CNC(CO)(CO)CO)cc1.Cl
- MBC [1]: 4 mg/L
- MBC [2]: 4 mg/L
- MIC [3]: 4 mg/L
- MIC [4]: 16 mg/L
- MIC [5]: 4 mg/L
- MIC [6]: 2 mg/L
- MIC [7]: 4 mg/L
- MIC [8]: 16 mg/L
- MIC [9]: 8 mg/L
- MIC [10]: 8 mg/L
- MBC [11]: 128 mg/L
- MIC [12]: 8 mg/L
- MIC [13]: 8 mg/L
- MBC [14]: 8 mg/L
- -logMIC [15]: 4.7
- MIC [15]: 8 mg/L
- -logMIC [16]: 4.1
- MIC [16]: 32 mg/L
- MBC [17]: 16 mg/L
- MIC [18]: 8 mg/L
- MIC [19]: 16 mg/L
- MIC [20]: 4 mg/L
- MBC [21]: 8 mg/L
- MBC [22]: 128 mg/L
- MIC [23]: 8 mg/L
- MIC [24]: 8 mg/L
- MBC [25]: 8 mg/L
- MBC [26]: 8 mg/L
- MBC [27]: 32 mg/L
- MIC [28]: 8 mg/L
- MIC [29]: 4 mg/L
- MIC [30]: 8 mg/L
- MBC [31]: 8 mg/L
- MIC [32]: 8 mg/L
- MBC [33]: 32 mg/L
- -logMIC [34]: 4.842
- MIC50 [34]: 8 mg/L
- MIC90 [34]: 8 mg/L
- MBC [35]: 2 mg/L
- MIC [36]: 2 mg/L
- MIC [37]: 4 mg/L
- MIC [38]: 4 mg/L
- -logMIC [39]: 5
- MIC [39]: 4 mg/L
- MIC [40]: 8 mg/L
- MBC [41]: 16 mg/L
- MBC [42]: 4 mg/L
- MBC [43]: 8 mg/L
- MIC [44]: 4 mg/L
- MIC [45]: 8 mg/L
- MIC [46]: 4 mg/L

Compound: CCCCCCCCCCCCOc1ccc(CNC(CO)(CO)CO)cc1.Cl
- MBC [1]: 8 mg/L
- MBC [2]: 32 mg/L
- MIC [3]: 8 mg/L
- MIC [4]: > 256 mg/L
- MIC [5]: 4 mg/L
- MIC [6]: 4 mg/L
- MIC [7]: 16 mg/L
- MIC [8]: 8 mg/L
- MIC [9]: 4 mg/L
- MIC [10]: 8 mg/L
- MIC [12]: 8 mg/L
- MIC [13]: 8 mg/L
- MBC [14]: 4 mg/L
- MIC [15]: 8 mg/L
- MIC [16]: > 256 mg/L
- MBC [17]: 4 mg/L
- MIC [18]: 8 mg/L
- MIC [19]: 4 mg/L
- MIC [20]: 4 mg/L
- MBC [21]: 16 mg/L
- MBC [22]: 128 mg/L
- MIC [23]: 8 mg/L
- MIC [24]: 4 mg/L
- MBC [25]: 4 mg/L
- MBC [26]: 8 mg/L
- MBC [27]: 16 mg/L
- MIC [28]: 4 mg/L
- MIC [29]: 4 mg/L
- MIC [30]: 8 mg/L
- MBC [31]: 16 mg/L
- MBC [47]: 128 mg/L
- MIC [32]: 4 mg/L
- -logMIC [34]: 4.842
- MIC50 [34]: 4 mg/L
- MIC90 [34]: 8 mg/L
- MBC [35]: 8 mg/L
- MIC [36]: 2 mg/L
- MIC [37]: 4 mg/L
- MIC [38]: 4 mg/L
- -logMIC [39]: 4.73
- MIC [39]: 8 mg/L
- MIC [40]: 8 mg/L
- MBC [41]: 4 mg/L
- MBC [42]: 16 mg/L
- MBC [43]: 8 mg/L
- MIC [44]: 4 mg/L
- MIC [45]: 4 mg/L
- MIC [46]: 4 mg/L

Compound: CCCCCCCCCCCCCCOc1ccc(CNC(CO)(CO)CO)cc1.Cl
- MBC [1]: 8 mg/L
- MBC [2]: 8 mg/L
- MIC [3]: > 1020 mg/L
- MIC [4]: > 256 mg/L
- MIC [5]: 8 mg/L
- MIC [6]: 16 mg/L
- MIC [7]: 2 mg/L
- MIC [8]: 8 mg/L
- MIC [9]: 8 mg/L
- MIC [10]: > 1020 mg/L
- MIC [12]: 16 mg/L
- MIC [13]: 16 mg/L
- MBC [14]: 4 mg/L
- MIC [15]: 2 mg/L
- MIC [16]: > 256 mg/L
- MBC [17]: 4 mg/L
- MIC [18]: > 1020 mg/L
- MIC [19]: 4 mg/L
- MIC [20]: 16 mg/L
- MBC [21]: 16 mg/L
- MIC [23]: 32 mg/L
- MIC [24]: 2 mg/L
- MBC [25]: 4 mg/L
- MBC [26]: 512 mg/L
- MBC [27]: 8 mg/L
- MIC [28]: > 1020 mg/L
- MIC [29]: > 1020 mg/L
- MIC [30]: 8 mg/L
- MBC [31]: 8 mg/L
- MIC [32]: 2 mg/L
- -logMIC [34]: 5.03
- MIC50 [34]: 8 mg/L
- MIC90 [34]: > 1020 mg/L
- MBC [35]: 64 mg/L
- MIC [36]: 8 mg/L
- MIC [37]: 8 mg/L
- MIC [38]: 2 mg/L
- -logMIC [39]: 5.36
- MIC [39]: 2 mg/L
- MIC [40]: 16 mg/L
- MBC [41]: 8 mg/L
- MBC [42]: 2 mg/L
- MBC [43]: 16 mg/L
- MIC [44]: 8 mg/L
- MIC [45]: 4 mg/L
- MIC [46]: 4 mg/L

Compound: CCC(C)n1ncn(-c2ccc(N3CCN(c4ccc(OCC5COC(Cn6cncn6)(c6ccc(Cl)cc6Cl)O5)cc4)CC3)cc2)c1=O (stereo not drawn) [ITRACONAZOLE]
- MIC [9]: > 512 mg/L
- MIC [23]: > 512 mg/L
- MIC [36]: 256 mg/L (≈ 363 µM)
